≈ marks a conversion by molar mass, not a printed value. Calls of active or inactive are those of the source. The calls are words filed in the database; no cut-off is given here.
Key:
[1] = Cytotoxicity against human HeLa-P4 cells at 50 uM […] by MTS assay relative to control; format: cell-based; settings: hela p4, 50 µM
[2] = tested on: Human immunodeficiency virus 1; experiment: (§1) Antiviral activity against HIV1 LAI infected in human HeLa-P4 cells harboring a stably integrated LTR-linked LacZ reporter gene assessed as inhibition of viral replication at 50 uM preincubated with cells for 2 hrs followed by viral infection and measured after 48 hrs of compound challenge by CPRG based beta-galactosidase assay relative to control; format: functional; settings: Human immunodeficiency virus 1, LAI, HeLaP4
In short: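 Single-concentration screen: HeLa P4 cells (stably integrated LTR–LacZ reporter) infected with HIV-1 Laï and incubated 48 h with compound at 50 µM; zidovudine as positive control.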

[3] = tested on: Human immunodeficiency virus 1; experiment: as §1, with “replication” for “replication at 50 uM”, “assay” for “assay relative to control”; format: functional, organism-based
[4] = molecular target: Human immunodeficiency virus type 1 reverse transcriptase (Human immunodeficiency virus 1, UniProt Q72547); experiment: Inhibition of wild-type recombinant HIV-1 subtype B reverse transcriptase p66/p51 heterodimer expressed in Escherichia coli using calf thymus DNA and [3H]-deoxythymidine 5'-triphophaste as substrate measured after 15 mins by liquid scintillation counting method
In short: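 Inhibition measured with subtype B wild-type HIV-1 RT in an in vitro susceptibility assay; nevirapine and AZT as positive controls.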

[5] = Plasma protein binding in mouse at 1 uM incubated for 4 hrs by rapid equilibrium dialysis method; format: ADME, cell-free; settings: read-out: PPB (converted)
[6] = Cmax in iv dosed mouse plasma measured after 10 mins; format: ADME, organism-based; set-up: route intravenous, time 10 min
[7] = Metabolic stability in CD1 mouse liver microsomes assessed as half life of compound at 1 uM and measured up to 60 mins in presence of NADPH by LC-MS analysis; format: ADME, Microsome
[8] = Stability in CD-1 mouse plasma assessed as parent compound remaining at 1 uM measured up to 60 mins by LC-MS/MS analysis; format: ADME, cell-free; settings: read-out: Stabilty
[9] = Cmax in po dosed mouse plasma measured after 10 mins; format: ADME, organism-based; set-up: route oral, time 10 min
[10] = Octanol/water partition coefficient, logD of the compound at pH 7.4 by shake flask method; format: physicochemical
[11] = tested on: Human immunodeficiency virus 1; experiment: Antiviral activity against HIV1 LAI infected in human MT2 cells assessed as suppression of viral replication up to 50 uM pre-incubated with cells for 2 hr before viral infection and measured after 3 days of cultivation by RT-PCR analysis; format: functional, organism-based; settings: dose microM <=50, time 3.0 day
[12] = tested on: Human immunodeficiency virus 1; experiment: Inhibition of recombinant HIV1 integrase mediated strand transfer activity at 0.1 to 333 uM in presence of U5A/U5B2 and [gamma-32P]ATP; settings: dose microM 0.1-333
In short: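 HIV-1 integrase strand-transfer reaction run with increasing inhibitor concentrations from 100 nM to 333 µM, with raltegravir as positive control, and the strand-transfer efficiency was measured.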

[13] = Thermodynamic solubility of compound in PBS at pH 7.4 incubated for 24 hrs under shaking condition by HPLC analysis; format: physicochemical; settings: read-out: Therm_solubility
[14] = Human immunodeficiency virus 1, LAI, HeLaP4, read-out: EC50

| SMILES | Activity [1] [%] | inhibition at 50 µM [2] [%] | also measured |
| --- | --- | --- | --- |
| COC(=O)c1c(N)c(C#N)nn1-c1ccc(C(F)(F)F)cc1 | 14 | < 30 | – |
| COC(=O)c1c(N)c(C#N)nn1-c1ccccc1OC | 9.2 | < 30 | – |
| C[C@H](Cn1cnc2c(N)ncnc21)OCP(=O)(O)O [TENOFOVIR ANHYDROUS] | – | – | EC50 [3, 14]: 13.3 µM |
| C#Cc1cccc(-n2nc(C#N)c(N)c2C(=O)OC)c1 | 14 | < 30 | – |
| COC(=O)c1c(N)c(C#N)nn1-c1ccccc1OCc1ccccc1 | 9 | 63 | IC50 [4]: > 1000 µM; fraction unbound at 4 h, 1 µM [5]: 0.05; Cmax [6]: 238 ng/mL; half-life at 1 µM [7]: 3 min; remaining at 1 h, 1 µM [8]: 100%; Cmax [9]: 18 ng/mL; logD [10]: 3.69; Activity [11]: Active; inhibition [12]: inactive; EC50 [3, 14]: 19.4 µM; EC50 ([3]; hela p4): Dose-dependent effect; solubility thermodynamic at 24 h [13]: 9.6 µM (≈ 3.34 µg/mL) |
| COC(=O)c1c(N)c(C#N)nn1-c1ccc(Br)cc1 | > 15 | 67 | – |
| COC(=O)c1c(N)c(C#N)nn1-c1cccc(Br)c1 | 9 | 42 | – |
| COC(=O)c1c(N)c(C#N)nn1-c1ccccc1 | 7 | < 30 | – |
| COC(=O)c1c(N)c(C#N)nn1-c1ccccc1C(=O)OC(C)(C)C | 2.8 | < 30 | – |
| COC(=O)c1c(N)c(C#N)nn1-c1cccc(C(F)(F)F)c1 | > 15 | < 30 | – |
| COC(=O)c1c(N)c(C#N)nn1-c1ccccc1I | > 15 | < 30 | – |
| COC(=O)c1c(N)c(C#N)nn1-c1ccc(F)cc1 | 6 | < 30 | – |
| COC(=O)c1c(N)c(C#N)nn1-c1ccccc1[N+](=O)[O-] | 0 | 42 | – |
| COC(=O)c1c(N)c(C#N)nn1-c1cccc(Cl)c1 | 11 | < 30 | – |
| COC(=O)c1c(N)c(C#N)nn1-c1ccccc1Br | 4.8 | 32 | – |
| COC(=O)c1c(N)c(C#N)nn1-c1ccc(C(=O)OC(C)(C)C)cc1 | 14 | 47 | – |
| COC(=O)c1c(N)c(C#N)nn1-c1ccccc1F | 3.6 | < 30 | – |
| COC(=O)c1c(N)c(C#N)nn1-c1cccc(C(=O)OC(C)(C)C)c1 | 0 | 36 | – |
| COC(=O)c1c(N)c(C#N)nn1-c1ccc([N+](=O)[O-])cc1 | 0 | 43 | – |
| COC(=O)c1c(N)c(C#N)nn1-c1cccc(F)c1 | 0 | 48 | – |
| COC(=O)c1c(N)c(C#N)nn1-c1cccc(OCc2ccccc2)c1 | 11 | 65 | Cmax [6]: 241 ng/mL; half-life at 1 µM [7]: 4.6 min; remaining at 1 h, 1 µM [8]: 100%; logD [10]: 3.84; Activity [11]: Active; EC50 [3, 14]: 15.2 µM; EC50 ([3]; hela p4): Dose-dependent effect; solubility thermodynamic at 24 h [13]: 1.03 µM (≈ 0.359 µg/mL) |
| COC(=O)c1c(N)c(C#N)nn1-c1ccc(OCc2ccccc2)cc1 | 3.8 | < 30 | – |
| COC(=O)c1c(N)c(C#N)nn1-c1ccccc1Cl | 2.4 | 30 | – |
| COC(=O)c1c(N)c(C#N)nn1-c1cccc(OC)c1 | 6 | < 30 | – |
| C#Cc1ccccc1-n1nc(C#N)c(N)c1C(=O)OC | 7 | < 30 | – |
| COC(=O)c1c(N)c(C#N)nn1-c1cccc([N+](=O)[O-])c1 | 0 | 47 | – |
| COC(=O)c1c(N)c(C#N)nn1-c1ccc(OC)cc1 | 14.6 | < 30 | – |
| COC(=O)c1c2nc(-c3cccc(Br)c3)cc(N)c2nn1-c1cccc(OC)c1 | 2 | 54 | – |
| COC(=O)c1c(N)c(C#N)nn1-c1ccc(Cl)cc1 | > 15 | 56 | – |
